Experimental findings from the RNAGym collection of RNA variant scans (doi:10.1126/science.aae0568) are described below.

B1: tRNA (parent)
chain: GUUCCGUUGGCGUAAUGGUAACGCGUCUCCCUCCUAAGGAGAAGACUGCGGGUUCGAGUCCCGUACGGAACG

Fewer inactive variants are shown than the library holds.

In the data set the parent is B1. Description: yeast fitness relative to wild type (ratio to wild type); higher = fitter; tRNA-Arg(CCU), competitive growth, 37 C, YPD. In short, it runs like this: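 Start and end populations of a pooled competition were compared by 100-nucleotide paired-end sequencing of gene amplicons. The Saccharomyces cerevisiae strains carried tRNA-Arg(CCU) gene variants at the native genomic locus, synthesised with a 3% per-site mutation rate at 69 sites, and competed in YPD at 37°C for 24 hours in six parallel replicates. Darwinian fitness relative to wild type was based on the change in genotype frequencies. Genotypes required ≥ 100 starting reads, and estimates < 0.5 were set to 0.5.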
On to C29G U32C A40U C61U C66U, for which the yeast fitness was ≤ 0.5.

Consider C29U C49U C55G G58A, for which the yeast fitness was ≤ 0.5.

For the variant C30A C61U, the yeast fitness stood at 0.767.

C30A C66U: the yeast fitness is 0.847.

Turning to C30A C62U, the yeast fitness was found to be 0.886.

Take C29A A70G: the yeast fitness came out at 0.723.

Take C30A A42U C55U C66A: the yeast fitness was found to be 0.531.

As for C29G A37U C55G, the yeast fitness came to 0.549.

On to C29G C33G U35G G44A G67A, for which the yeast fitness was ≤ 0.5.

For the variant C30A C33A A57U, the yeast fitness is ≤ 0.5.

As to U28G C30G A40C A42U G51A, the yeast fitness was ≤ 0.5.

Turning to C29U A45U U47C U54A, the yeast fitness is ≤ 0.5.

Take U28C A57C: the yeast fitness amounted to 0.586.

Regarding U28C C33G G38A, the yeast fitness is ≤ 0.5.

Turning to C29U G50C A70G, the yeast fitness was ≤ 0.5.

Regarding C29U C49A, the yeast fitness was determined as 0.592.

As to C30A C46G G52A G56A, the yeast fitness came to 0.608.

As for C29U A42G A43G, the yeast fitness was ≤ 0.5.

For C30A C55A C62A, the yeast fitness is ≤ 0.5.

Take C29G U35A G48C: the yeast fitness was ≤ 0.5.

Regarding U28G U64C, the yeast fitness came out at 0.864.

For the variant U28G U64A, the yeast fitness was 0.65.

Turning to C30A G50C C66U, the yeast fitness is ≤ 0.5.

Take C29U U53A C61U U64C: the yeast fitness is ≤ 0.5.

In the case of C29G C33U C61U A69C, the yeast fitness was ≤ 0.5.

As to U28C U32A G44A A57C, the yeast fitness is ≤ 0.5.

On to C29G C31G C49G C61G, for which the yeast fitness is ≤ 0.5.

In the case of C29U C30U C49G, the yeast fitness amounted to 0.731.

In the case of U28C A42U A43G, the yeast fitness was found to be 0.597.

On to C29G C55U C62U, for which the yeast fitness was found to be 0.567.

As for C30A U35C A36G A42C C60U C61U, the yeast fitness is ≤ 0.5.

As for C29A A42U U64C, the yeast fitness was ≤ 0.5.

Take C29A C33U C61U A69U: the yeast fitness was ≤ 0.5.

On to C29U C46G G51A G52A, for which the yeast fitness is ≤ 0.5.

Regarding U28C A42G, the yeast fitness worked out at 0.913.

C29G C55G A70G: the yeast fitness is ≤ 0.5.

Consider U28C G44C G56C, for which the yeast fitness was 0.7.

As to C29G C49G G50C C62G A69U, the yeast fitness was determined as 0.506.

With C29U C31A G38C C60A, the yeast fitness was ≤ 0.5.

For the variant C29G G44A G56C C62A G67C, the yeast fitness is ≤ 0.5.

On to C30G A36U C61U, for which the yeast fitness came out at 0.504.

In the case of C29G U32G, the yeast fitness is ≤ 0.5.

Take U28C A65U: the yeast fitness was 0.855.

As for C29U A36C G56A, the yeast fitness was ≤ 0.5.

Consider C29A C49U G63A, for which the yeast fitness was ≤ 0.5.

Regarding C29G G38A G44A C46U C62G, the yeast fitness was ≤ 0.5.

On to C29U G41U, for which the yeast fitness turned out to be 0.769.

For the variant C29U A37C G41A A70C, the yeast fitness is ≤ 0.5.

Consider C29U A43C A69U, for which the yeast fitness stood at 0.673.

On to C29A A37G G67C, for which the yeast fitness is 0.62.

For U28G C46A C61G, the yeast fitness was ≤ 0.5.

As for U28C C31A C34G A45U, the yeast fitness is ≤ 0.5.

On to C29U A40U G41C, for which the yeast fitness is ≤ 0.5.

C29U C34A A70U: the yeast fitness is ≤ 0.5.

On to C29U U35A A70C, for which the yeast fitness was ≤ 0.5.

In the case of C30A A45U C55U, the yeast fitness amounted to 0.589.

Consider C29G U47C, for which the yeast fitness amounted to 0.75.

Take C29U A43U G52C U59A: the yeast fitness is ≤ 0.5.

With C29A C46U C60U, the yeast fitness was ≤ 0.5.

In the case of C30G C33G C60G C62U, the yeast fitness was ≤ 0.5.

As for C29U C33U U54A, the yeast fitness is ≤ 0.5.

For the variant C30G A43U G48C C55A C66U, the yeast fitness was ≤ 0.5.

For the variant C29A C30U C34U C61U C66A, the yeast fitness was ≤ 0.5.

For the variant C29U C30G U59A, the yeast fitness was 0.617.

C30G C34G: the yeast fitness was ≤ 0.5.

For the variant C29G G38A U53A U64A, the yeast fitness is ≤ 0.5.

Take C29A G51A C55A G56C A65U: the yeast fitness is ≤ 0.5.

With U28A C66A, the yeast fitness stood at 0.575.

In the case of C30G A37C C46G A69C, the yeast fitness amounted to 0.571.

Turning to U28G C29G C62A, the yeast fitness is 0.711.

Take C30G A70U: the yeast fitness was 0.58.

Regarding U28A G63A, the yeast fitness came out at 0.849.

On to C30G A57U C62U, for which the yeast fitness was ≤ 0.5.

Turning to C29G C30U U47C, the yeast fitness is ≤ 0.5.

Consider C29U G67U, for which the yeast fitness was determined as 0.91.

For the variant C29G U54C, the yeast fitness came out at 0.664.

Consider C29G G68U, for which the yeast fitness worked out at 0.68.

C29G C61A: the yeast fitness was ≤ 0.5.

For C29G A57G, the yeast fitness is 0.715.

In the case of C29A G44A U64C, the yeast fitness stood at 0.56.

Consider C30A A43G G50C, for which the yeast fitness was 0.767.

Turning to C29G C46A A57G U59C, the yeast fitness was ≤ 0.5.

In the case of C30A A42U C49U U59C A69C, the yeast fitness amounted to 0.557.

Regarding C29A A57G A65C, the yeast fitness is ≤ 0.5.

With C29G C31G C49A, the yeast fitness is ≤ 0.5.

For the variant C29G G50C A65U, the yeast fitness was ≤ 0.5.

Regarding C29G C34U C62U, the yeast fitness is ≤ 0.5.

Turning to C29G C55G A57G A69G, the yeast fitness was 0.606.

For the variant C30G C33G C34U A42U A57G A65C, the yeast fitness was ≤ 0.5.

In the case of C29G G44C C49G A57C, the yeast fitness was found to be 0.598.

With C30A A36U, the yeast fitness was 0.697.

For the variant C30A A36C, the yeast fitness amounted to 0.579.

Consider C29U A36U C49U, for which the yeast fitness was ≤ 0.5.

As to U28G G41C U64C, the yeast fitness turned out to be 0.521.

For the variant C30G A57G G68U, the yeast fitness is ≤ 0.5.

With U28C A37U A40U C49G A57U G68C A70G, the yeast fitness came out at 0.624.

For U28C A37C A69C, the yeast fitness is ≤ 0.5.

Regarding C29G A37G A57U, the yeast fitness amounted to 0.617.

Turning to C30A A40C A43G C49G G63C, the yeast fitness is ≤ 0.5.

Take C29U C30A C61U: the yeast fitness was ≤ 0.5.

As to C29U C30A C61G, the yeast fitness was ≤ 0.5.

On to U28C C62G C66G, for which the yeast fitness is ≤ 0.5.

As to C30A A42U C55G, the yeast fitness was ≤ 0.5.

As for C29U C62U A70U, the yeast fitness was 0.532.

Take C30A A70C: the yeast fitness amounted to 1.01.

In the case of U28C G52A, the yeast fitness was determined as 0.836.

U28C G52C: the yeast fitness stood at 0.668.

Take U28G A43G A45G C49U A57U: the yeast fitness is ≤ 0.5.

C29G A37C: the yeast fitness amounted to 0.56.

Consider C29G C34A A37G, for which the yeast fitness is ≤ 0.5.

U28G C30A G51U: the yeast fitness was ≤ 0.5.

In the case of U28A U53A, the yeast fitness came to 0.6.

Turning to U28G G38C A40G, the yeast fitness stood at 0.546.

Consider C29G U32A U47C C62A, for which the yeast fitness is ≤ 0.5.

As to C29A G39C G58A, the yeast fitness was found to be 0.905.

As for C29G A40U G58A, the yeast fitness was ≤ 0.5.

In the case of C29U C31A A43G G67C, the yeast fitness is ≤ 0.5.

Take C30A A40C: the yeast fitness is 0.712.

As to C29G C33U G58C C60G C62A, the yeast fitness was ≤ 0.5.

With C30A G39A, the yeast fitness was found to be 0.833.

For C30A G39U, the yeast fitness was determined as 0.772.

Turning to U28C G51C, the yeast fitness stood at 0.502.

Take C30A C60A: the yeast fitness worked out at 0.619.

For C29U U32G, the yeast fitness stood at 0.686.

For C30G A42U A45G A69U, the yeast fitness was ≤ 0.5.

In the case of U28C U35G A69C, the yeast fitness was ≤ 0.5.

On to C29A G44C, for which the yeast fitness was 0.778.

In the case of U28C G39C G44C, the yeast fitness came to 0.529.

Turning to U28G A57U G63A, the yeast fitness came to 0.874.

With C30A C33G A40G, the yeast fitness was ≤ 0.5.

Regarding C29U U64A, the yeast fitness came out at 0.677.

With C29U U64G, the yeast fitness is 0.748.

On to U28C G39A A40U A42G, for which the yeast fitness was ≤ 0.5.

Consider C30A U59G, for which the yeast fitness is 0.775.

For the variant C29U G51C, the yeast fitness stood at 0.57.

On to C29U A70C, for which the yeast fitness was 0.867.

For the variant C29G G48C U59A, the yeast fitness is ≤ 0.5.

C29G C49A G67C: the yeast fitness is ≤ 0.5.

Regarding U28A U35A, the yeast fitness is 0.584.

On to C29U C30U U59A G63C, for which the yeast fitness was ≤ 0.5.

Regarding C29A C34U G48C A57U, the yeast fitness is ≤ 0.5.

On to C29U C31U C33G U35C, for which the yeast fitness came out at 0.588.

Take U28C C30U A69U: the yeast fitness stood at 0.598.

Take C30G A42C U59A C60U: the yeast fitness was found to be 0.507.

For C30G C34A C49G G50A U64A, the yeast fitness is 0.56.

For C29A C31U A43C G44C A65U, the yeast fitness is ≤ 0.5.

Turning to U28C A40U C55A, the yeast fitness was ≤ 0.5.

With U28C G67U, the yeast fitness was determined as 0.914.

As to C30A A36U G38C G39A C66A, the yeast fitness is ≤ 0.5.

Regarding U28C G39C G44C C46U, the yeast fitness is ≤ 0.5.

For C29G U32C G51A, the yeast fitness was determined as 0.723.

Regarding U28A G50U, the yeast fitness worked out at 0.622.

Consider U28G G51C C55G, for which the yeast fitness was ≤ 0.5.

For C30A C55G C66U, the yeast fitness was ≤ 0.5.

In the case of C29U U53A, the yeast fitness came out at 0.625.

With C29G C33U, the yeast fitness is ≤ 0.5.

Consider C30A C31U, for which the yeast fitness was determined as 1.

Regarding C29U G39A G67A, the yeast fitness was determined as 0.565.

Turning to C29A U35C C66U, the yeast fitness was ≤ 0.5.

C30G A43U: the yeast fitness worked out at 0.635.

For C30G A43C, the yeast fitness came out at 0.549.

C29G G67A: the yeast fitness turned out to be 0.565.

As for U28G G51U U64A C66U A69C, the yeast fitness is ≤ 0.5.

Turning to C29G G63A, the yeast fitness came out at 0.646.

With C29G C30G G63A, the yeast fitness worked out at 0.607.

Take U28G A36U C60U: the yeast fitness is ≤ 0.5.

With U28C G38C A45U G68A A69C, the yeast fitness was ≤ 0.5.
